According to ChEMBL document CHEMBL4610003 (Bioorg Med Chem, 2020):
In brackets after ≈: the same amount, converted by molar mass.

Experiments:
[1] = Apparent volume of distribution during terminal phase in CD-1 mouse at 2 to 3 mg/kg, iv administered as single bolus dose; assay type: ADME, organism-based; details: in vivo
Summary of the method: (§1)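 Male CD-1 mice received a single intravenous bolus at 2–3 mg/kg. Reported values are IV clearance and the apparent volume of distribution during the terminal phase, in L/kg.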

[2] = system: Mycobacterium tuberculosis; assay: Antimycobacterial activity against Mycobacterium tuberculosis H37Rv assessed as bacterial growth inhibition under replicating, aerobic condition by microplate Alamar blue assay; assay type: functional
Summary of the method: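 Read-out is MIC90, the lowest concentration giving 90% growth inhibition of M.tb H37Rv, in µg/mL. Bacteria were grown under aerobic, replicating conditions (MABA).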

[3] = Intrinsic clearance in human liver microsomes assessed per mg protein; assay type: ADME, Microsome; details: read-out: CLH
Summary of the method: (§2)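 Clearance of compound by human or mouse liver microsomes, expressed as µL/min/mg protein.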

[4] = target: Voltage-gated inwardly rectifying potassium channel KCNH2 (Homo sapiens, UniProt Q12809); assay: Inhibition of human ERG
Chain of Voltage-gated inwardly rectifying potassium channel KCNH2 (Q12809 whole entry): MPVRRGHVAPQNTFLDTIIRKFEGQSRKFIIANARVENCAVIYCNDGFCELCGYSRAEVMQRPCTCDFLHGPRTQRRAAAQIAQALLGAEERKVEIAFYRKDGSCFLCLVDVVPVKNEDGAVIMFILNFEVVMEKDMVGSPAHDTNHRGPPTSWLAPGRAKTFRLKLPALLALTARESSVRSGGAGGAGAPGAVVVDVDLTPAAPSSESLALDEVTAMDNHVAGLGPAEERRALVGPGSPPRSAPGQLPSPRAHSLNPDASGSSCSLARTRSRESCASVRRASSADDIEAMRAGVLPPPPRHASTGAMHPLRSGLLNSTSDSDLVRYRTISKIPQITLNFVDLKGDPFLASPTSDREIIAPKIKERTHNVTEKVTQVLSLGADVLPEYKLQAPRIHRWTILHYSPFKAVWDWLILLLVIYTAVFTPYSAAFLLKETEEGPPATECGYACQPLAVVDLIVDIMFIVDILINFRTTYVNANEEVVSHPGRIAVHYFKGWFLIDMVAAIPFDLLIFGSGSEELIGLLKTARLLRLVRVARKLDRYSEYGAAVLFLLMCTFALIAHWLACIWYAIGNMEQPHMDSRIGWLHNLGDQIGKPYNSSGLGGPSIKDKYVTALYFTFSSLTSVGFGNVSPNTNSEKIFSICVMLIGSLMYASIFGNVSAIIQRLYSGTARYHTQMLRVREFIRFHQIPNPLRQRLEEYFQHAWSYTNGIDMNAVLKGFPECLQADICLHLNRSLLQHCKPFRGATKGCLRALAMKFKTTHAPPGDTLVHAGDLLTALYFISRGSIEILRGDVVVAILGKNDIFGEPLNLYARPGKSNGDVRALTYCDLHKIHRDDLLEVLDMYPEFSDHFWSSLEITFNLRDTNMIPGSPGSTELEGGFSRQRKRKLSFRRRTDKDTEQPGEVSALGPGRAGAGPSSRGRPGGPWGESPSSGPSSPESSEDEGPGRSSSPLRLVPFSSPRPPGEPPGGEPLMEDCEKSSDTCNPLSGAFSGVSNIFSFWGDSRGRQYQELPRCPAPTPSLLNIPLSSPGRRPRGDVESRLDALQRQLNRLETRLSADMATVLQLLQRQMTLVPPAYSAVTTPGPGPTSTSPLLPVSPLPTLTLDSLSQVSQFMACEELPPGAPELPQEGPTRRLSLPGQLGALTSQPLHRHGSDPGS

Vero = assay: Cytotoxicity against African green monkey Vero cells assessed as reduction in cell viability incubated for 72 hrs by […] assay; assay type: cell-based; details: Chlorocebus sabaeus
[5] = AUC (0 to infinity) in CD-1 mouse at 10 mg/kg, po via gavage administered as single dose; assay type: ADME, organism-based; set-up: dose 10 mg/kg, route oral, time infinity; details: in vivo
Summary of the method: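 Male CD-1 mice given a single 10 mg/kg dose by oral gavage. Exposure is reported as area under the curve from 0 to infinity in µg*h/mL.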

[6] = Intrinsic clearance in mouse liver microsomes assessed per mg protein; assay type: ADME, Microsome; details: read-out: CLH; summary of the method: as §2
[7] = Oral bioavailability in CD-1 mouse at 10 mg/kg administered via gavage as single dose; assay type: ADME, organism-based; details: in vivo
[8] = Clearance in CD-1 mouse at 2 to 3 mg/kg, iv administered as single bolus dose; assay type: ADME, organism-based; details: in vivo; summary of the method: as §1
[9] = system: Mycobacterium tuberculosis; assay: Antimycobacterial activity against Mycobacterium tuberculosis H37Rv assessed as bacterial growth inhibition incubated for 10 days under anerobic condition followed by incubation under ambient gaseous condition for […] by low oxygen recovery assay; assay type: functional
Summary of the method: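 Read-out is MIC90, the lowest concentration giving 90% growth inhibition of M.tb H37Rv, in µg/mL. Bacteria were held under non-replicating, low-oxygen conditions (LORA).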

Structure (SMILES)	Vz/F [1] [L/kg]	MIC90 [2] [µg/mL]	microsomal CLint [3] [µL/min/mg]	IC50 [4] [µM]	IC50 (Vero) [µg/mL]	AUC(0-inf) [5] [ng·h/mL]	microsomal CLint [6] [µL/min/mg]	bioavailability [7] [%]	clearance [8] [mL/min/kg]	MIC90 [9] [µg/mL]
COc1cc([C@](O)(CCN(C)C)[C@@H](c2cc3cc(Br)ccc3nc2OC)c2ccnc(OC)c2OC)cc(OC2CCC2)n1 (racemic)	33	< 0.004	2.5	> 10	> 10	8400	4.6	56	11	0.01 (≈ 0.015 µM)
COc1cc([C@](O)(CCN(C)C)[C@@H](c2cc3cc(C#N)ccc3nc2OC)c2ccnc(OC)c2OC)cc(OC(F)F)n1 (racemic)	40	< 0.02	2.5	7	> 10	3000	11	43	24	0.04 (≈ 0.0656 µM)
COc1cc([C@](O)(CCN(C)C)[C@@H](c2cc3cc(Br)ccc3nc2OC)c2cccc(OC)c2F)cc(OC(C)C)n1 (racemic)	34	< 0.02	3.4	> 30	> 10	9000	6	43	8.9	0.03 (≈ 0.0467 µM)
COc1cc([C@](O)(CCN(C)C)[C@H](c2cccc(C)c2)c2cc3cc(Br)ccc3nc2OC)cc(OC(C)C)n1 (racemic)		0.01 (≈ 0.0164 µM)		> 10						0.01 (≈ 0.0164 µM)
CCOc1cc([C@](O)(CCN(C)C)[C@@H](c2cc3cc(Br)ccc3nc2OC)c2ccnc(OC)c2OC)cc(OC(C)C)n1 (racemic)	9.1	< 0.02	1.8		> 10	32000	1.6	58	3.1	< 0.02
CCSc1cc([C@](O)(CCN(C)C)[C@@H](c2cc3cc(C#N)ccc3nc2OC)c2ccnc(OC)c2OC)cc(SCC)n1 (racemic)		0.06 (≈ 0.0947 µM)		1.5						0.03 (≈ 0.0473 µM)
COc1cc([C@](O)(CCN(C)C)[C@@H](c2cc3cc(Br)ccc3nc2OC)c2ccnc(OC)c2OC)cc(OC(F)F)n1 (racemic)	27	< 0.004	2.1	> 10	> 10	9800	4.9	50	8.7	< 0.004
CCOc1cc([C@](O)(CCN(C)C)[C@H](c2cccc(C)c2)c2cc3cc(Br)ccc3nc2OC)cc(OC)n1 (racemic)	45	< 0.02	4.4	> 10	> 10	9400	7.8	65	12	< 0.02
COc1cc([C@](O)(CCN(C)C)[C@@H](c2cc3cc(C#N)ccc3nc2OC)c2cccc(C)c2F)cc(OC(F)F)n1 (racemic)	38	0.01 (≈ 0.0172 µM)	0.6	> 30	> 10	8600	5.9	66	13	0.03 (≈ 0.0517 µM)
COc1cc([C@](O)(CCN(C)C)[C@@H](c2cc3cc(Br)ccc3nc2OC)c2cccc(OC)c2F)cc(OC(F)F)n1 (racemic)	18	0.04 (≈ 0.0615 µM)	0.1	> 30	> 10	14400	6.4	83	9.7	< 0.02
COc1cc([C@](O)(CCN(C)C)[C@@H](c2cc3cc(Br)ccc3nc2OC)c2ccnc(OC)c2OC)cc(OC(C)C)n1 (racemic)	19	< 0.01	6.4	17	> 10	5600	6.7	22	6.8	< 0.01
COc1cc([C@](O)(CCN(C)C)[C@@H](c2cc3cc(C#N)ccc3nc2OC)c2cccc(OC)c2F)cc(SC)n1 (racemic)	54	0.02 (≈ 0.0347 µM)	16	> 10	> 10	1100	36	28	42	0.04 (≈ 0.0694 µM)
COc1cc([C@](O)(CCN(C)C)[C@@H](c2cc3cc(Br)ccc3nc2OC)c2ccnc(OC)c2OC)cc(N(C)C)n1 (racemic)		0.45 (≈ 0.702 µM)								0.02 (≈ 0.0312 µM)
CCOc1cc([C@](O)(CCN(C)C)[C@@H](c2cc3cc(Br)ccc3nc2OC)c2cccc(OC)c2F)cc(OC)n1 (racemic)	51	< 0.01	4.1	> 30	> 10	4000	14	46	19	< 0.01
CCSc1cc([C@](O)(CCN(C)C)[C@@H](c2cc3cc(Br)ccc3nc2OC)c2ccnc(OC)c2OC)cc(N(C)C)n1 (racemic)		0.04 (≈ 0.0596 µM)		> 10						0.57 (≈ 0.85 µM)
COc1cc([C@](O)(CCN(C)C)[C@@H](c2cc3cc(Br)ccc3nc2OC)c2cccc(OC)c2F)cc(SC)n1 (racemic)	32	< 0.02	4.8	> 30	> 10	4600	20	31	13	< 0.02
CCCOc1cc([C@](O)(CCN(C)C)[C@H](c2cccc(C)c2)c2cc3cc(Br)ccc3nc2OC)cc(OC)n1 (racemic)		0.01 (≈ 0.0164 µM)		> 10						0.02 (≈ 0.0329 µM)
CCCOc1cc([C@](O)(CCN(C)C)[C@@H](c2cc3cc(Br)ccc3nc2OC)c2ccnc(OC)c2OC)cc(OC)n1 (racemic)	44	0.01 (≈ 0.0153 µM)	8.2		> 10	10900	6.5	50	6.9	0.06 (≈ 0.0915 µM)
COc1cccc([C@H](c2cc3cc(Br)ccc3nc2OC)[C@@](O)(CCN(C)C)c2cc(SC)nc(SC)c2)c1F (racemic)	15	< 0.02	3.4	> 10	9.6 (≈ 14.8 µM)	8400	17	66	13	< 0.02
COc1cc([C@](O)(CCN(C)C)[C@@H](c2cc3cc(C#N)ccc3nc2OC)c2cccc(OC)c2F)cc(OC(F)F)n1 (racemic)		< 0.02								< 0.02
COc1cc([C@](O)(CCN(C)C)[C@@H](c2cc3cc(C#N)ccc3nc2OC)c2ccnc(OC)c2OC)cc(N(C)C)n1 (racemic)	14	0.06 (≈ 0.102 µM)	8.4	3.4	> 10	3300	16	50	26	0.06 (≈ 0.102 µM)
COc1cc([C@](O)(CCN(C)C)[C@@H](c2cc3cc(Br)ccc3nc2OC)c2cccc(OC)c2F)cc(S(C)(=O)=O)n1 (racemic)		0.46 (≈ 0.694 µM)		1.8						0.73 (≈ 1.1 µM)
CCOc1cc([C@](O)(CCN(C)C)[C@@H](c2cc3cc(Br)ccc3nc2OC)c2ccnc(OC)c2OC)cc(OC)n1 (racemic)	28	< 0.02	3.8	3.3	> 10	12700	7.6	70	9.5	< 0.02
CCSc1cc([C@](O)(CCN(C)C)[C@@H](c2cc3cc(Br)ccc3nc2OC)c2ccnc(OC)c2OC)cc(SCC)n1 (racemic)		0.04 (≈ 0.0582 µM)		9.2						0.21 (≈ 0.305 µM)
CCSc1cc([C@](O)(CCN(C)C)[C@@H](c2cc3cc(C#N)ccc3nc2OC)c2cccc3c2OCO3)cc(SCC)n1 (racemic)		< 0.02		> 10						0.05 (≈ 0.0811 µM)
CCS(=O)(=O)c1cc([C@](O)(CCN(C)C)[C@@H](c2cc3cc(C#N)ccc3nc2OC)c2ccnc(OC)c2OC)cc(S(=O)(=O)CC)n1 (racemic)		4.4 (≈ 6.31 µM)								5 (≈ 7.17 µM)
CCOc1cc([C@](O)(CCN(C)C)[C@@H](c2cc3cc(Br)ccc3nc2OC)c2c(OC)cncc2OC)cc(OC(C)C)n1 (racemic)	20	< 0.02	1.1	> 10	> 10	33000	2.3	58	2.7	< 0.02
